# Bioassay records: PubChem, several laboratories
# Pemphigus Ab inh – inhibitors of pemphigus antibody binding to human desmoglein-3 | AID 588358 | P32926 | DSG3-coupled beads, scFv-anti-DSG3-GFP binding, flow cytometry; stronger effect = lower value | binding (percent of control), % at 10 µM | hit rate 0.48% among 310,000;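 active = binding more than 3 SD below its plate's average and above zero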
# MBD2 DNA inh – MBD2-methylated oligo binding inhibition. Q9UBB5. inhibition, % at 4.4 µM. hit rate 0.31% among 370,000. TR-FRET, MBD2 binding to methylated oligonucleotide; in the data active = inhibition above about 13%
# UHRF1 MBD2 ctr – human UHRF1 methylated DNA binding inhibitors; Q96T88; hit rate 0.75% among 370,000; UHRF1 binding to methylated oligo, TR-FRET; AID 687016; inhibition, % at 4.4 µM; in the data active = inhibition above about 21%;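 also: UHRF1 SRA domain binding a hemimethylated CpG hairpin DNA probe; 0% = median of test compound wells and 100% = reference inhibitor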
# NS3 helicase inh – blocks Hepatitis C virus NS3 helicase unwinding; AID 1800; inhibition, % at 10.9 µM; NS3 helicase DNA unwinding, Cy5 molecular beacon fluorescence; hit rate 0.56% among 290,000;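 active = inhibition above the mean of all tested compounds plus 3 SD, set per campaign, cut at about 35% in these data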;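 also: 0% = DMSO wells and 100% = thioflavine S control wells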
#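 Assay system – hepatitis C virus NS3 helicase domain fragment enzyme · Buffer or medium – MOPS pH 6.5, MgCl2, DTT, Tween20, BSA · Reagent – Cy5/quencher beacon DNA duplex and ATP to start · Compound – single 10.9 µM dose · Timing – 1 h at 25 °C · Technique – Cy5 beacon fluorescence read at start and 1 h · Measure – % inhibition of unwinding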
# SUMO1 PPI mod – modulators of human SUMO1-mediated protein-protein interactions; hit rate 0.33% among 360,000; inhibition, % at 20 µM; SUMO1 binding to a labelled peptide, TR-FRET, 1 h
# DNMT1 inh – DNMT1 (human) enzyme inhibition. P26358. inhibition (reported as % activation of signal), % at 10 µM. DNMT1 molecular beacon, Hinp1I cleavage, fluorescence. hit rate 0.83% among 360,000. AID 588458; in the data active = inhibition above about 50%
# Target sequence (P26358 504-1616 limits assumed): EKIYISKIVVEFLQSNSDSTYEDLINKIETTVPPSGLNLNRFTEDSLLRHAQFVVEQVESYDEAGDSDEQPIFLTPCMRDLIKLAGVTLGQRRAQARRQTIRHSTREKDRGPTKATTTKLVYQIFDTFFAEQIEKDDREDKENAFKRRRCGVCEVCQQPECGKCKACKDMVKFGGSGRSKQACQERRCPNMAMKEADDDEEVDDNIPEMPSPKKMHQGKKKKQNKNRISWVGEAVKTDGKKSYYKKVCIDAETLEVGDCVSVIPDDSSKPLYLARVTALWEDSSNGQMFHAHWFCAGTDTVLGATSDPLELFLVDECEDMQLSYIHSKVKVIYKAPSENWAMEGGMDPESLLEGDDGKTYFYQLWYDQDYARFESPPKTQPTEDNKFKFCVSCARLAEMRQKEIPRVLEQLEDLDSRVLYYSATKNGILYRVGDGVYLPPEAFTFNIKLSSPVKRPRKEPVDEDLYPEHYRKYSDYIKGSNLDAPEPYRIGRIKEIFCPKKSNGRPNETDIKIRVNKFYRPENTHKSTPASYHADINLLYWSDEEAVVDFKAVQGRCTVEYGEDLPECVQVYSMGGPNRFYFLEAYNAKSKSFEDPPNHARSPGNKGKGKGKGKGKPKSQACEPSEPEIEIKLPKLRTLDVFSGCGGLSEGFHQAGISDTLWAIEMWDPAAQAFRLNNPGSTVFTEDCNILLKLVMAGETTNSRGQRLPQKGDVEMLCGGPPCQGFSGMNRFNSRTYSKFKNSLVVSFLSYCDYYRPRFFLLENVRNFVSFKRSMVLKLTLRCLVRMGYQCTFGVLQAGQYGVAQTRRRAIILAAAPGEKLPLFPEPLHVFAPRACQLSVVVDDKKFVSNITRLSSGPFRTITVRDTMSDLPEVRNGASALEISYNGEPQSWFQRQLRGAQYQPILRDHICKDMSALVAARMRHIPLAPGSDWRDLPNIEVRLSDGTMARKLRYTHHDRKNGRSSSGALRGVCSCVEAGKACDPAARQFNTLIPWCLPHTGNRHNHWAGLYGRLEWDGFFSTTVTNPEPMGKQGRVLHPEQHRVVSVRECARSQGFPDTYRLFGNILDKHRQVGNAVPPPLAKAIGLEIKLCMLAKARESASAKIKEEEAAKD
# NS3 helicase cf – HCV NS3 helicase inhibition, confirmation assay; shares compounds with NS3 helicase inh; NS3 helicase DNA unwinding, Cy5 molecular beacon fluorescence; inhibition, % at 10.9 µM; hit rate 31% among 1,600; AID 1943;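 active = inhibition above the mean of all tested compounds plus 3 SD, cutoff set per campaign, cut at about 36% in these data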
# FID counter trip – intercalator displacement, NS3 helicase counter-screen. shares compounds with NS3 helicase inh. DNA fluorescent intercalator displacement, fluorescence. inhibition, % at 7.9 µM. hit rate 4% among 1,600. AID 1945;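 also: 0% = vehicle and 100% = reference compound; higher means more displacement of ethidium bromide from the DNA hairpin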
# DNA FID DR – DNA intercalator displacement in dose response; shares compounds with NS3 helicase inh; IC50, µM; 120 tested, under 10 active; AID 2172; fluorescent intercalator displacement from DNA, fluorescence; call rule not given here
# * = called active by the depositor; nt = no result given. Hits are enriched below; roughly 2.5% of the tested compounds scored in any of these assays. Rule as the data show it, unless noted: active = inhibition above about 37%; inactive = the rest.
SMILES,Pemphigus Ab inh,MBD2 DNA inh,UHRF1 MBD2 ctr,NS3 helicase inh,SUMO1 PPI mod,DNMT1 inh,NS3 helicase cf,FID counter trip,others
COc1ccc(C2(CNC(=O)/C=C/c3ccco3)CCCC2)cc1OC,122.0,1.1,-2.1,37.8*,19.0,-16.4,-1.2,-55.0,
COc1ccc(C(=O)Nc2ccccc2C(=O)O)cc1Cl,nt,0.9,2.9,39.1*,5.7,2.7,30.4,8.8,
O=C(NCc1nc2ccccc2[nH]1)C1CCCCC1,105.4,-5.0,-1.6,-9.5,-0.5,-0.8,nt,nt,
COc1ccc(-c2nc(-c3ccccn3)ncc2S(C)(=O)=O)cc1,86.6,3.0,-0.7,-4.1,-2.5,-1.1,nt,nt,
Cc1cccc(CSc2nc3sc(C)c(C)c3c(=O)n2Cc2ccco2)c1,99.1,0.2,-1.1,39.2*,-0.9,4.0,-8.7,7.4,
Cc1ccc(NC2=C/C(=N/S(=O)(=O)c3cccs3)c3ccccc3C2=O)cc1,93.4,2.1,-3.4,15.0,-5.3,-8.9,nt,nt,
Cc1ccc(C(=O)C2=C(O)C(=O)N(Cc3cccnc3)C2c2cccc(Oc3ccccc3)c2)o1 (stereo not drawn),nt,-0.9,-5.6,44.9*,nt,nt,86.2*,-37.0,DNA FID DR=>79.4
O=C(NC(=S)NC1CCSC1=O)c1ccc([N+](=O)[O-])cc1 (stereo not drawn),nt,2.4,-3.8,42.9*,-27.5,1.3,-17.3,12.8,
CC1(C)C2CCC(C2)C1(C)NC(=O)C[N+](C)(C)C (stereo not drawn),99.7,-5.2,1.8,3.0,-0.6,2.1,nt,nt,
COc1ccc(Nc2cc(C(=O)NCCCN3CCN(C)CC3)c3ccccc3n2)c(OC)c1,74.1,1.4,-1.9,63.5*,-5.8,-2.7,10.4,66.4*,
CCOC(=O)c1cnc(-c2ccccc2)nc1N1CCOCC1,107.0,7.5,1.5,48.6*,-7.4,2.6,-13.5,-20.2,
O=C(O)c1ccc(N/N=C/c2ccc(C(F)(F)F)cc2)cc1,115.6,2.3,-2.6,36.6*,-13.1,-3.4,56.5*,-14.4,
Cc1ccc(C(=O)Nc2cc(-c3ccn[nH]3)c(C)n(N)c2=O)cc1,109.5,4.9,-1.4,-9.3,-7.0,-1.3,nt,nt,
Cc1cc(NC(=O)c2ccc3c(c2)C(=O)N(C2CCCCC2)C3=O)no1,108.3,-3.6,-2.6,1.2,-0.8,27.3,nt,nt,
Cc1ccc2nc3c(c(Nc4ccc5c(c4)OCCO5)c2c1)CCC3,112.5,-0.7,0.3,-18.7,-3.9,-3.9,nt,nt,
COc1ccc(C(=O)Nc2ncc(C)s2)cc1S(=O)(=O)N1CCCC1,108.5,0.0,2.0,-2.3,-1.2,-1.0,nt,nt,
C=CCSC1=N/C(=C\c2sccc2C)C(=O)S1,97.7,-1.0,-0.8,15.0,-2.9,1.5,nt,nt,
COc1ccc2oc(=O)c(-c3nnc(NCc4ccco4)s3)cc2c1,90.5,-11.8,-18.0,37.2*,-24.3,-0.2,-5.2,22.6,
O=C1/C(=C/c2cccs2)SC(=S)N1NS(=O)(=O)c1ccccc1,98.1,-5.2,4.2,7.8,-12.3,2.5,nt,nt,
CC(=O)Oc1ccc(C(=O)Nc2cccc(-c3nnc(-c4ccco4)o3)c2)cc1,106.6,1.8,3.0,51.5*,12.0,8.8,16.5,-19.6,
O=C(NCc1ccco1)c1ccc(N2CCCCC2)c([N+](=O)[O-])c1,113.0,4.0,20.0,49.6*,-18.8,1.1,-8.9,-10.6,
CCOC(=O)N1CCN(C(=O)CSc2ncnc3sccc23)CC1,101.3,5.9,4.2,nt,6.2,0.0,nt,nt,
CCCCN(CC)S(=O)(=O)N1CCC(C(=O)NCc2ccc(F)cc2)CC1,95.7,-0.9,-2.2,-6.9,20.2,4.0,nt,nt,
CC(=O)/C(=C/c1ccccc1)C(=O)Nc1ccccc1C,92.8,-4.3,-3.8,3.4,0.6,7.6,nt,nt,
O=C(c1ccco1)n1nc(NCc2ccccc2)nc1NCc1ccccc1,nt,-0.4,-1.4,-13.7,-4.3,-9.5,nt,nt,
SMILES,Pemphigus Ab inh,MBD2 DNA inh,UHRF1 MBD2 ctr,NS3 helicase inh,SUMO1 PPI mod,DNMT1 inh,NS3 helicase cf,FID counter trip,others
CN=c1scc(-c2ccccc2F)n1/N=C/c1ccc(O)c(O)c1O,89.0,-1.4,0.2,23.1,-13.9,-10.1,nt,nt,
COc1cccc(OCCOc2ccc(/C=C3/SC(=S)NC3=O)cc2)c1,97.4,0.3,-1.4,48.0*,-8.8,42.4,54.4*,12.7,
Cc1cc(/C=N/NC(=O)C(O)(c2ccccc2)c2ccccc2)c(C)n1-c1ccc(C(=O)O)cc1,84.4,3.9,0.5,38.5*,8.4,11.5,31.0,-23.8,
Fc1ccc(C2Nc3cccc4cccc(c34)N2)cc1,102.8,-7.7,-3.1,44.6*,-6.0,-5.2,-29.9,17.3,
Cc1nc2ccccc2n1C1CC(=O)N(Cc2ccccc2)C1=O (stereo not drawn),97.5,1.0,-1.5,2.5,-3.1,0.1,nt,nt,
O=C(C[n+]1ccc2ccccc2c1)c1cccc2ccccc12,106.6,-6.1,-7.4,-13.6,-20.8,-3.5,nt,nt,
O=c1nc2s/c(=C\c3ccco3)c(=O)n2nc1Cc1ccc(F)cc1,105.2,3.9,-0.3,47.2*,1.0,3.0,9.3,5.2,
O=C(NCc1ccccc1)[C@@H]1CCCN1C(=O)[C@H]1CCCN1C(=O)c1ccc(OC(F)(F)F)cc1,nt,-6.8,1.8,nt,nt,nt,nt,nt,
N#CC1=C(N)SC(N)=C(C#N)C1CCC1CCCCC1,nt,nt,nt,52.8*,nt,nt,5.0,23.6,
CC1CCCN(C(=O)CCS(=O)(=O)c2ccc3c(c2)NC(=O)C(C)S3)C1 (stereo not drawn),102.0,nt,nt,44.0*,6.0,1.4,-15.8,-24.1,
O=C(NCc1ccco1)C(=O)NCC1OCCN1S(=O)(=O)c1cc(F)ccc1F (stereo not drawn),103.0,7.2,1.4,48.8*,-3.2,-4.0,-7.4,11.1,
O=S(=O)(Nc1nc2ccccc2nc1NCC1CCCO1)c1ccc(F)cc1 (stereo not drawn),99.7,2.6,7.8,41.5*,3.4,0.7,-6.0,-28.9,
COc1ccc(-c2cc(NC(=O)Cc3c(C)[nH]c4ccccc34)ccc2Nc2cccnc2)cc1OC,nt,-0.3,-3.3,nt,nt,nt,nt,nt,
CC(=O)/C=C(\C)Nc1c(C)n(C)n(-c2ccccc2)c1=O,105.2,0.0,-0.6,-5.1,-0.5,0.1,nt,nt,
CCN(CC)c1ccc(N=Cc2c(C)[nH]c3ccccc23)cc1,108.2,-5.4,-9.9,38.3*,-15.2,-14.9,27.7,38.9*,
Cc1ccc(SC(CC(=O)c2ccc(F)cc2)C(=O)O)cc1 (stereo not drawn),103.6,5.0,0.5,43.0*,-0.9,1.6,-23.4,0.9,
